Only some compounds are listed: those with a hit (about 2.2% of all), similar ones and a draw of the others.
HTRA1 inhibitor: HTRA1 serine protease inhibitors, primary screen, biochemical, fluorescence polarization, HTS | Q92743 | recombinant HTRA1, FP-rhodamine activity-based probe | inhibition, % at 5.96 µM | 0.5% of 340,000 active | AID 504803, 2011; in the data active = inhibition above about 36%;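 also: 0% = enzyme with DMSO and 100% = wells lacking enzyme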
TCR CD3 inh: inhibitors of human TCR-CD3 interaction, primary screen, biochemical, fluorescence, TAMRA-labeled TCR probe; T-cell receptor (TCR); 0.37% of 360,000 active; inhibition, % at 9.4 µM; in the data active = inhibition above about 19%;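 also: recombinant mutant TCR 2C K166C tagged with TAMRA read by polarization; 0% = receptor in buffer alone and 100% = receptor with positive control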
mABHD4 FP: ABHD4 inhibitors, primary screen, biochemical, fluorescence polarization, mouse; (Lyso)-N-acylphosphatidylethanolamine lipase (Mus musculus), Q8VD66; purified mABHD4, FP-Rh probe fluorescence polarization; inhibition, % at 8.92 µM; 0.54% of 370,000 active;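 active = inhibition exceeding the mean over every tested compound plus 3 SD, cut at about 30% in these data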;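 also: 0% = plate median of compound wells and 100% = S159A mutant with DMSO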
Target sequence (Q8VD66 whole entry, looked up): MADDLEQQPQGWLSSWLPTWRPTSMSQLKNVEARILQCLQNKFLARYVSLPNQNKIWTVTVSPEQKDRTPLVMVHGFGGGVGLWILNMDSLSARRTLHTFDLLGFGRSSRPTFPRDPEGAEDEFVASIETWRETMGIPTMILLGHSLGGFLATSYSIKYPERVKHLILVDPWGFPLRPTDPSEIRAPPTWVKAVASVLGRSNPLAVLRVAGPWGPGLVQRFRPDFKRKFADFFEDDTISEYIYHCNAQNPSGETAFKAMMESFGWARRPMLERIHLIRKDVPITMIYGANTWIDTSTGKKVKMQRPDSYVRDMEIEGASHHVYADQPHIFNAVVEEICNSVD
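system = mouse ABHD4 enzyme, wild type | medium = HEPES pH 7.0, NaCl, Pluronic buffer | also added = FP-Rh probe | incubation = Enzyme–compound pre-incubation 45 min, then probe 60 min, both 25 °C | technique = fluorescence polarization, excitation 525 nm, emission 598 nm, BODIPY TMR filters | controls = S159A mutant high control, sample median low control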
LEDGF integ inh: blockers of LEDGF/p75-dependent integrase strand transfer – biochemical, TR-FRET, high throughput, primary screen; inhibition, % at 3.7 µM; 0.64% of 370,000 active; AID 743269, 2014; TR-FRET IN-LEDGF/p75 DNA integration, Eu/Cy5; HIV-1 integrase (with human LEDGF/p75);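 active = inhibition above the screen-wide mean plus 3 SD, cut at about 13% in these data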;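 also: signal is the Cy5 over europium emission ratio at 671 and 618 nm; 0% = plate median of compound wells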
TDP2 absorb: human TDP2 enzyme inhibitors, primary screen, biochemical, epi absorbance, recombinant enzyme | Tyrosyl-DNA phosphodiesterase 2 (Homo sapiens), O95551 | T5PNP hydrolysis, p-nitrophenol absorbance 415 nm | inhibition, % at 12.8 µM | 0.34% of 370,000 active;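 active = inhibition above the mean of all tested compounds plus 3 SD, set per campaign, cut at about 25% in these data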;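 also: 0% = DMSO with enzyme and 100% = buffer with substrate but no TDP2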
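System: recombinant human TDP2 / Amount: 120 nM TDP2 per well / Also added: 5 mM T5PNP chromogenic substrate / Doses: 12.8 µM single point, 1% DMSO / Incubation: 2 h at 37 °C / Detection: p-Nitrophenol epi absorbance / Evaluation: % inhibition relative to enzyme-containing and enzyme-free wells / Repeats: singlicate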
SIAE primary: human SIAE inhibitors, primary screen, biochemical, fluorescence polarization, FP-Rh probe, 1536-well HTS; SIAE FP-Rh probe binding; 0.69% of 370,000 active; inhibition, % at 9.66 µM; Sialate O-acetylesterase (Homo sapiens), Q9HAT2;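 active = inhibition above a cutoff: mean of compounds within the control limits plus 3 SD of those, cut at about 17% in these data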;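 also: 0% = plate median of compound wells and 100% = probe without SIAE protein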
SIAE inh conf: human SIAE inhibitors, retest, confirmation, biochemical, fluorescence polarization, FP-Rh probe, triplicate; shares compounds with SIAE primary; SIAE FP-Rh activity-based probe; inhibition, % at 9.66 µM; 13% of 2,300 active;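 active = mean inhibition of the replicates above the hit cutoff set in the primary screen, cut at about 17% in these data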;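 also: 0% = SIAE with DMSO and probe and 100% = probe without SIAE; inhibitors lower polarization as more probe stays unbound to SIAE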
* marks the source's active call; other numbers are inactive results; / = not tested or not shown.

SMILES	HTRA1 inhibitor	TCR CD3 inh	mABHD4 FP	LEDGF integ inh	TDP2 absorb	SIAE primary	SIAE inh conf
CC(C(=O)Nc1c2c(cc3c1CCC3)CCC2)N1CCCC1 (configuration not stated)	2	1	-3	2	5	20*	-7
CCN(CC)c1ccc(NC(=O)c2cc3c(OC)cccc3[nH]2)cc1	22	-2	10	2	-8	25*	12
O=C(O)CC/C(=C\c1ccccc1[N+](=O)[O-])c1nc2ccccc2s1	4	4	-1	2	1	-10	/
O=C(Nc1ccc2[nH]c(=S)sc2c1)Nc1ccccc1F	-19	1	-12	2	-5	26*	-6
CCOC(=O)N1CCN(C(=O)C[C@@H]2C(=O)N3CCCC4=C3[C@@]2(C(=O)OC)CCCC4)CC1	/	/	-4	0	6	-3	/
Cc1ccc(N=Cc2c(O)n(-c3cc(Cl)ccc3N3CCOCC3)c(=O)c3ccccc23)cc1C	-12	4	1	-4	-9	-3	/
COCCN(CCOC)C(=S)Nc1cc(S(=O)(=O)N(C)C)ccc1C	-2	6	2	2	5	20*	-4
CCN(c1nc(C)cc(OC)n1)S(=O)(=O)c1ccccc1	1	7	-3	-3	-13	18*	4
COc1ccccc1CNc1nc(NCc2ccccc2OC)c2sccc2n1	/	-7	15	0	-5	20*	13
CC(C)CNC(=O)C1Nc2ccccc2C2C=CCC12 (configuration not stated)	12	-7	13	2	-2	20*	5
CCc1c(C(=O)C(C)O)c2n3c1CCC[C@@H]3CC2 (some centres not stated)	/	/	7	-2	1	9	/
COCCN1C(=O)/C(=C2/C(=O)N(CC(=O)Nc3ccccc3Cl)c3ccccc32)SC1=S	-3	-1	-1	-8	6	0	/
Cc1cccc(NC(=O)CN2C(=O)N/C(=C/c3cc(C)n(C(C)C)c3C)C2=O)c1	1	5	-2	-4	13	23*	1
Cn1ncc(Br)c1N1C(=O)CCC1=O	/	-3	-1	5	0	20*	2
Cc1cc(Nc2ccccc2C(=O)O)nc2nc3ccccc3c(=O)n12	-2	4	-2	2	0	23*	-4
COc1ccc(-c2[nH]c(-c3ccc(SC)cc3)nc2SCC(=O)Nc2nccs2)cc1	3	1	10	-3	1	22*	9
Cc1ccc(OCC(=O)OCc2nc3scc(-c4ccccc4)c3c(=O)[nH]2)cc1C	-6	8	-1	0	14	18*	-6
CCOc1cc(/C=N\NC(=O)c2ccc(NC(=O)C(C)(C)C)cc2)ccc1OC(=O)c1ccc(C)cc1	-11	0	-4	-2	-5	0	/
COc1ccc(-c2nc(SCC(=O)NC3CCCC3)c(-c3ccc(OC)cc3)[nH]2)cc1	7	-2	9	-5	-8	18*	6
N#CCCCc1cn(-c2ccc(-c3noc4c3C(=O)N(CC(=O)N3CCOCC3)CC4)cc2)nn1	/	/	0	3	0	2	/
O=C(N/N=C/C=C/c1ccco1)c1cccc([N+](=O)[O-])c1	19	3	14	-5	4	17*	-6
CCc1nnc(NC(=O)CCc2c[nH]c3ccccc23)s1	-1	-1	1	-4	4	18*	5
Cc1ccc(S(=O)(=O)N2CCCC(C(=O)NCCN3CCC(Cc4ccccc4)CC3)C2)cc1 (configuration not stated)	/	/	2	-2	5	-1	/
CC1(C)CC(NC(=O)c2ccccc2)CC(C)(C)N1	5	1	-1	3	-2	0	/

Bioassay records as filed in PubChem BioAssay.
